According to PMC11541586 (Communications Biology, 2024):

How the values were obtained:
CNRs = assay: NanoBiT-G-protein dissociation assay for CNRs; assay type: cell-based, human
human LPA1 = human LPA1 (Homo sapiens, UniProt Q92633); assay: NanoBiT-G-protein dissociation assay; assay type: cell-based
Method in brief: (§1)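 Human LPA1 (N-terminal FLAG-tagged, wild type or point mutant) is co-transfected into HEK293T cells with LgBiT-Gαi1, untagged Gβ1 and SmBiT-Gγ2 C68S. After 1 d, cells are resuspended in HBSS with 0.01% fatty-acid-free BSA and loaded with coelenterazine for 2 h.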

human LPA1 W210A mutant = human LPA1 W210A mutant (Homo sapiens, UniProt Q92633, W210A); assay: NanoBiT-G-protein dissociation assay, LPA1 W210A mutant; assay type: cell-based
Method in brief: as §1

FFAR4 = biological target: T1, FFAR4 (Homo sapiens, UniProt Q5NUL3); assay: NanoBiT-G-protein dissociation assay for FFAR4; assay type: cell-based; conditions: FFAR4 (b17 prints FFARs)
T1 sequence (Q5NUL3 1-361): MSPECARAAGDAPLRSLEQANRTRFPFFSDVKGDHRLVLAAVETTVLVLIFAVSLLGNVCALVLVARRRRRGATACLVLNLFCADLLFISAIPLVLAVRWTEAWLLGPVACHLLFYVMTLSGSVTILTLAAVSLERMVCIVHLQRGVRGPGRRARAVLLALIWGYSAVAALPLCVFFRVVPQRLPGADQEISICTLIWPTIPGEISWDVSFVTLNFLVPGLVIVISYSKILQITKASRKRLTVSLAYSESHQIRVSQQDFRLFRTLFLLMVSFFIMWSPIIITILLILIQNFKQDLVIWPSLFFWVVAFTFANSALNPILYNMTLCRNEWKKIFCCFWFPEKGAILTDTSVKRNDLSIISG

human LPA1 W271F mutant = human LPA1 W271F mutant (Homo sapiens, UniProt Q92633, W271F); assay: NanoBiT-G-protein dissociation assay, LPA1 W271F mutant; assay type: cell-based
Method in brief: as §1

human LPA1 L278A mutant = human LPA1 L278A mutant (Homo sapiens, UniProt Q92633, L278A); assay: NanoBiT-G-protein dissociation assay, LPA1 L278A mutant; assay type: cell-based
Method in brief: as §1

Chain of human LPA1 (Q92633 whole entry): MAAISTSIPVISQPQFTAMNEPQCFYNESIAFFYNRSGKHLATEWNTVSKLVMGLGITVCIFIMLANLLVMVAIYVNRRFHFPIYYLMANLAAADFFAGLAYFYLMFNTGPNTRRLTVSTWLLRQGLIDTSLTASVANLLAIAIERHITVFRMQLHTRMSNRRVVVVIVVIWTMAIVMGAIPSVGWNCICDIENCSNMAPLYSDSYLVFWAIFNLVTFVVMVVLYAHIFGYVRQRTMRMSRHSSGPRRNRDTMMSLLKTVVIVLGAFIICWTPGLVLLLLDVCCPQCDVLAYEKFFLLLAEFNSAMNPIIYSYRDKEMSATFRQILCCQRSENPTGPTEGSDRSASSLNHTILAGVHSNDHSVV
Chain of human LPA1 L278A mutant (Q92633 whole entry L278A): as the sequence (Q92633 whole entry) above, with L278A counted along it
Chain of human LPA1 W271F mutant (Q92633 whole entry W271F): as the sequence (Q92633 whole entry) above, with W271F counted along it
Chain of human LPA1 W210A mutant (Q92633 whole entry W210A): as the sequence (Q92633 whole entry) above, with W210A counted along it

- EC50 (human LPA1; EC50, WT LPA1): 0.95 nM
- Emax relative to LPA (human LPA1; compared with LPA): 1.5 fold
- agonistic activity (EC50) relative to LPA (human LPA1; compared with LPA): 20 fold
- response of mutant compared with wild type (human LPA1 W210A mutant): responsive
- effect on receptor (FFAR4): no activity
- response of mutant compared with wild type (human LPA1 W271F mutant): reduction in response
- response of mutant compared with wild type (human LPA1 L278A mutant): reduced the activity
SMILES: CCc1oc2c([C@H](CO)N(CC)CC)cccc2c1C [CpY, (2R)-2-(diethylamino)-2-(2-ethyl-3-methyl-benzofuran-7-yl)ethanol]
- effect on receptor (CNRs): no activity
